Exocytosis inh = LAMP-1 surface exposure blockers, TALL-104 cells – cell-based, flow cytometry, MLPCN library, primary screen; TALL-104 LAMP-1 surface exposure; cells stimulated with thapsigargin and PMA; inhibition, % at 10 µM; AID 651702, 2012; 360,000 compounds, 0.66% hits;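 active = inhibition above about 55%, limit read from the data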
Apaf-1 inh = inhibitors of human Apaf-1 apoptosome, primary screen, biochemical, DEVD-Rh110 fluorescence, uHTS; inhibition, % at 20 µM; 330,000 compounds, 0.71% hits; Apoptotic protease-activating factor 1 (Homo sapiens), O14727; reconstituted apoptosome caspase-3 activity; active = inhibition of at least 40% at 20 µM;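 also: plate controls were DMSO wells for no effect and DEVD-CHO caspase inhibitor wells for full effect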
Target sequence (O14727 whole entry, looked up): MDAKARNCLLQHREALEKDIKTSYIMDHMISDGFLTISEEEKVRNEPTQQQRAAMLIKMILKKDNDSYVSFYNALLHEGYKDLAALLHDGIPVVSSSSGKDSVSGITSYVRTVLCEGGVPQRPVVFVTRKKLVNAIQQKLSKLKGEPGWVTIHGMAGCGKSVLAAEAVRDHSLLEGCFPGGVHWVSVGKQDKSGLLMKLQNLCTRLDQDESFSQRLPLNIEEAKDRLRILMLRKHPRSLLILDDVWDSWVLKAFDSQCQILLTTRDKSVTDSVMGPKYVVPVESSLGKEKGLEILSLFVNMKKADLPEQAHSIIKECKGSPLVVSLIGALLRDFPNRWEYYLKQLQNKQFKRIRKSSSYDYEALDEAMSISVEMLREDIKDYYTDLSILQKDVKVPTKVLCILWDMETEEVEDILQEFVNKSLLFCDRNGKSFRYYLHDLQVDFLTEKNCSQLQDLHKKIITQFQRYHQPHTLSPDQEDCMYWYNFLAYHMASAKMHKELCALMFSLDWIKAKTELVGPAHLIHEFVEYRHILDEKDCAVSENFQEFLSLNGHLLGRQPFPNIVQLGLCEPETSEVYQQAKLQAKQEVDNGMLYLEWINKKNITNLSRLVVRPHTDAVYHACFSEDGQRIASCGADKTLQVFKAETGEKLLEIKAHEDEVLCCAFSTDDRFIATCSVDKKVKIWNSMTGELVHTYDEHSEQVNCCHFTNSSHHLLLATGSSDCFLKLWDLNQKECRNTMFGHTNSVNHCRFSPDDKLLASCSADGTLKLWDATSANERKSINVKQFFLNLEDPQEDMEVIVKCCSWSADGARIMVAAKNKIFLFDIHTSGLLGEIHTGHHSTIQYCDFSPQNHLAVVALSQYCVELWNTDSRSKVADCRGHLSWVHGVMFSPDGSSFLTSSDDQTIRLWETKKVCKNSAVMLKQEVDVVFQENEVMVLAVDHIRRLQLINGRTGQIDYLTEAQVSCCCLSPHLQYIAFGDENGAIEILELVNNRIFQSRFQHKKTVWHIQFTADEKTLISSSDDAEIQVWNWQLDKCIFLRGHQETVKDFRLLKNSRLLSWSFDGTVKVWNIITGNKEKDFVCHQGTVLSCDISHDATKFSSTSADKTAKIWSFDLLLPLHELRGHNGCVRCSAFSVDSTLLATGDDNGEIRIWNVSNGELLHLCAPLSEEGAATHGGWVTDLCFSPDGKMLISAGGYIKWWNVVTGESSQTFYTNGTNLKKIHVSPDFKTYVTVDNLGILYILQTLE
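Medium: Hepes buffer, pH 7.5 / System: biochemical Apaf-1 apoptosome reconstitution / Measured by: Rh110 fluorescence, excitation 480 nm, emission 540 nm / Times: compound with Apaf-1, dATP, procaspase-3 30 min, then 50 min reaction, room temperature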
iPSC survival up = enhancers of single-cell hiPSC survival, primary screen, ATPlite luminescence; 360,000 compounds, 0.044% hits; survival enhancement, % at 20 µM; AID 602274, 2012; 100% = ROCK inhibitor wells, 0% = DMSO; in the data active = survival enhancement above about 18%;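 also: cells exposed to compounds for 16 hours before the ATP read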
UBC13 polyUb = UBC13 polyubiquitin chain formation inhibitors, primary screen, biochemical, TR-FRET, uHTS; inhibition, % at 20 µM; 330,000 compounds, 0.47% hits; AID 485273, 2010; Ubiquitin-conjugating enzyme E2 N (Homo sapiens), P61088; in the data active = inhibition above about 45%, passing the limit was not always enough
MPTP inh = mitochondrial permeability transition pore inhibitors, primary screen, biochemical, isolated mouse mitochondria, absorbance; Ca2+ swelling absorbance, 30 min; inhibition, % at 10 µM; 360,000 compounds, 1.4% hits; AID 602449, 2012;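 active = inhibition of 50% or more, scaled per plate between neutral and stimulator controls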;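 also: 0% = DMSO wells given calcium and 100% = 1 mM EGTA wells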
beta cell repl = inducers of MIN6 beta-cell proliferation, primary screen, ATP luminescence, uHTS; MIN6 cells proliferation, ATPlite luminescence, 48 h; cells starved in 0.2% serum; 100% = growth in 10% serum; proliferation, % at 10 µM; 330,000 compounds, 0.29% hits;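 active = compounds whose signal lies at least 3.5 SD above the mean of all wells on their plate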;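 also: 0% = DMSO-treated cells in low-serum medium and 100% = 10% serum control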
Apaf-1 inh conf = Apaf-1 inhibitors, single-dose retest, confirmation, biochemical, fluorescence, DEVD-Rh110, 20 µM. AID 504614, 2011. 1,800 compounds, 25% hits. shares compounds with Apaf-1 inh. reconstituted apoptosome, caspase-3 DEVD-Rh110 fluorescence. inhibition, % at 20 µM;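 active = mean inhibition of at least 40% at 20 µM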;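 also: plate controls were DMSO wells for no effect and DEVD-CHO caspase inhibitor control wells for full effect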
Rh110 quench = Rh110 fluorescence interference by putative Apaf-1 inhibitors, confirmation, artefact control for Apaf-1 inhibitor project, biochemical, 20 µM. quenched caspase reaction. shares compounds with Apaf-1 inh. AID 504615, 2011. activation (fluorescence interference), % at 20 µM. 1,800 tested, under 10 active;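 active = signal rise of 40% or more at 20 µM, treated as a fluorescence artifact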
Apaf1 inh interf = fluorescence interference of Apaf-1 inhibitor hits, dose response, artefact control for Apaf-1 inhibitor project | shares compounds with Apaf-1 inh | 460 tested, under 10 active | AID 588538, 2011 | fluorescence interference counterscreen, Apaf-1 assay format | IC50, µM; call rule not given here
Rh123 counter = fluorescence retest of MPTP screen hits in isolated mitochondria, single concentration | shares compounds with MPTP inh | inhibition, % at 10 µM | 5,000 compounds, 78% hits | membrane potential, Rhodamine 123 fluorescence | AID 624504, 2012; in the data active = inhibition above about 22%;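 also: 0% = DMSO vehicle and 100% = positive control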
MPTP abs DR = mitochondrial permeability transition pore inhibitors, dose response, biochemical, absorbance, uHTS hits | shares compounds with MPTP inh | isolated mitochondria swelling | IC50, µM | 780 compounds, 58% hits | AID 651561, 2012; in the data active = IC50 below about 20 µM
MPTP cs DR = fluorescent counter-screen in isolated mitochondria, dose response, counter-screen for MPTP inhibitor project, biochemical, fluorescence, uHTS hits. shares compounds with MPTP inh. isolated mitochondria counterscreen, fluorescence read-out. IC50, µM. 780 compounds, 49% hits; in the data active = IC50 below about 80 µM
Granule exo CP1 = inhibitors of lytic granule exocytosis, confirmation, TALL-104 cells, flow cytometry, Cherry Pick01. inhibition, % at 10 µM. shares compounds with Exocytosis inh. 1,500 compounds, 11% hits. AID 651954, 2012. LAMP-1 externalization; stimulated with PMA plus thapsigargin; in the data active = inhibition above about 60%;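 also: 0% = stimulated vehicle wells and 100% = unstimulated wells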
* hit, by the source's call; · = no result given. This is a sample that favours compounds with a hit; in the whole collection about 3% have one here.

SMILES | Exocytosis inh | Apaf-1 inh | iPSC survival up | UBC13 polyUb | MPTP inh | beta cell repl | Apaf-1 inh conf | Rh110 quench | others
CCOC(=O)[C@]12Cc3cc(C)ccc3[C@H]1N(C(C)C)C(=O)c1ccccc12 | 16.3 | · | -1.5 | · | -2.3 | · | · | ·
CCOC(=O)[C@]12Cc3cc(C)ccc3[C@H]1N(Cc1ccccc1)C(=O)c1cc(F)c(F)cc12 | 1.8 | · | -0.3 | · | -2.4 | · | · | ·
CN1C(=O)C(=Cc2ccccc2OCc2ccccc2Cl)C(=O)N(C)C1=O | 2.9 | 14.1 | 0.0 | -13.7 | 61.1* | -1.6 | · | · | Rh123 counter=44.2*
COCCOC(=O)c1c(N)n(Cc2ccccc2)c2nc3ccccc3nc12 | -4.8 | 82.6* | -0.1 | -20.3 | -1.1 | -3.7 | 15.4 | 2.2
Cc1cccc(C)c1-n1nnnc1C(c1cccs1)N1CCC2(CC1)C(=O)NCN2c1ccccc1 (stereo not drawn) | 1.1 | · | -0.1 | · | 2.1 | · | · | ·
CCOC(=O)[C@]12Cc3ccccc3[C@H]1N(CCC(=O)OC)C(=O)c1ccccc12 | -0.1 | · | -1.0 | · | -0.9 | · | · | ·
COc1cc(C=NNC(=S)Nc2ccc(S(=O)(=O)N3CCCCC3)cc2)cc(OC)c1OC | 0.5 | · | 1.5 | · | 0.8 | · | · | ·
CC(C)[C@@]1(NC(=O)[C@@H]2C[C@@H]3c4cccc5[nH]cc(c45)C[C@H]3N(C)C2)O[C@@]2(O)[C@@H]3CCCN3C(=O)[C@H](Cc3ccccc3)N2C1=O | 13.0 | 22.5 | -1.1 | 23.6 | -4.0 | -5.4 | · | ·
C[C@]12C[C@H](O)[C@@H](O)C[C@@H]1CC[C@@H]1[C@@H]2CC[C@]2(C)C(=O)CC[C@@H]12 | -6.4 | · | -2.5 | · | -0.6 | · | · | ·
COc1cc(OC)c(OC)cc1/C=C1\C(=O)NC(=O)N(Cc2ccccc2)C1=O | 0.7 | 1.3 | -0.5 | -22.1 | 5.9 | -2.5 | · | ·
O=C(c1ccc(Cl)cc1)C1CCCN(Cc2cccc3cccnc23)C1 (stereo not drawn) | 19.1 | -9.0 | -0.2 | 18.0 | 1.5 | -1.4 | · | ·
CNCC[C@@H](Oc1ccc(C(F)(F)F)cc1)c1ccccc1 | 6.1 | 33.3 | -3.7 | 33.9 | · | -7.3 | · | ·
O=[N+]([O-])c1ccc(-[n+]2c(-c3ccccc3)cc(-c3ccccc3)cc2-c2ccccc2)cc1 | -2.2 | 2.6 | 0.3 | 1.4 | 0.4 | -0.6 | · | ·
O=C1NCN(c2ccccc2)C12CCN(C(c1ccccc1OC(F)(F)F)c1nnnn1C1CCCC1)CC2 (stereo not drawn) | 0.2 | · | -1.6 | · | 1.7 | · | · | ·
O=C1NC(=O)C(=Cc2ccccc2OCCOc2ccc([N+](=O)[O-])cc2)C(=O)N1 | 2.3 | · | -1.4 | · | 6.5 | · | · | ·
O=c1[nH]c2ccccc2n1C1CCN(C(CCc2ccccc2)c2nnnn2-c2ccc3c(c2)OCCO3)CC1 (stereo not drawn) | 0.6 | · | 0.4 | · | -1.7 | · | · | ·
CCCCn1c(NS(=O)(=O)c2ccc(C)cc2)c(C(=O)OCC)c2nc3ccccc3nc21 | 0.1 | 90.3* | -2.0 | -8.8 | 15.0 | -5.2 | 26.9 | 6.7
CCCCn1c(NC(=O)c2ccco2)c(C(=O)OCC)c2nc3ccccc3nc21 | -3.2 | 82.6* | 1.1 | -23.0 | -0.5 | -4.5 | 79.8* | 1.3 | Apaf1 inh interf=>100
COC(=O)[C@@H]1N=C(c2ccc(OC)cc2)O[C@]12C(=O)N(Cc1ccc(OC)cc1)c1ccccc12 | 0.6 | · | 0.1 | · | -2.1 | · | · | ·
COCCCn1c(N)c(C(=O)NCCC(C)C)c2nc3ccccc3nc21 | 2.7 | 90.6* | 0.9 | 23.1 | 0.6 | -5.8 | 52.1* | 6.5 | Apaf1 inh interf=>100
COc1ccc(C(=O)OCC2CN2c2cccc([N+](=O)[O-])c2)cc1 (stereo not drawn) | -3.6 | · | 0.1 | · | -2.0 | · | · | ·
COC(=O)C(O)(c1c(C)[nH]n(-c2ccccc2)c1=O)C(F)(F)F (stereo not drawn) | 1.4 | 78.6* | 1.7 | -37.1 | 0.2 | 1.2 | 52.3* | -6.8 | Apaf1 inh interf=>100
COc1ccc(Cn2c(N)c(C(=O)NCc3ccco3)c3nc4ccccc4nc32)cc1 | 58.6* | 66.9* | 10.2 | -47.1 | 0.0 | -5.9 | 20.4 | 9.5 | Granule exo CP1=18.5
COc1cc(OC)c(OC)cc1/C=C1/C(=O)NC(=O)N(Cc2ccccc2)C1=O | 3.6 | -8.0 | 0.6 | -3.9 | 60.3* | -0.1 | · | · | Rh123 counter=36.6*
COc1cc(/C=C/[N+](=O)[O-])ccc1O | 19.0 | -5.7 | -1.3 | -51.4 | 5.0 | -8.8 | · | ·
SMILES | Exocytosis inh | Apaf-1 inh | iPSC survival up | UBC13 polyUb | MPTP inh | beta cell repl | Apaf-1 inh conf | Rh110 quench | others
CCC(C)N1C(=O)NC(=O)C2(Cc3c(ccc4ccccc34)N(C)C2)C1=O (stereo not drawn) | 60.3* | 64.8* | -0.8 | -15.2 | 0.5 | 2.1 | 30.3 | 3.9 | Granule exo CP1=-10.7
O=[N+]([O-])c1ccc(NC2CCCC2)c2ccncc12 | 14.2 | 41.9* | -0.3 | -189.5 | 2.5 | -1.3 | 14.6 | 2.1
CCCCCSc1cc(OC)c(CCNC)cc1OC | -0.6 | 8.3 | -2.1 | 20.3 | 85.6* | -3.6 | · | · | Rh123 counter=-19.5;MPTP abs DR=5.31*;MPTP cs DR=>80
CCCOC(=O)c1c(N)n(Cc2cccs2)c2nc3ccccc3nc12 | -5.8 | 28.9 | 0.4 | 9.5 | 14.8 | -3.7 | · | ·
COc1cc2c(cc1O)C[C@H]1NCCc3cc4c(c-2c31)OCO4 | 3.9 | 71.0* | -1.1 | -42.6 | -0.5 | 0.2 | 36.0 | 1.2
CCOC(=O)c1c(N)n(Cc2ccco2)c2nc3ccccc3nc12 | -0.6 | 28.1 | 1.2 | 2.1 | 2.2 | 0.2 | · | ·
Nc1cc2nc3ccccc3nc2cc1N | 1.4 | 62.4* | -0.2 | -118.4 | 2.2 | -2.1 | 51.5* | -9.4 | Apaf1 inh interf=>100
O=C(c1ccc(C(F)(F)F)cc1)C1CCCN(Cc2ccncc2)C1 (stereo not drawn) | 1.2 | -4.6 | 0.2 | 21.7 | 85.7* | -3.9 | · | · | Rh123 counter=47.8*
